S1P3 antag: S1P3 receptor antagonists, primary screen, cell-based; hit rate 0.27% among 170,000; CHO S1P3 NFAT-BLA reporter, FRET fluorescence, antagonist mode; Sphingosine 1-phosphate receptor 3 (Homo sapiens), Q99500; inhibition, % at 4.98 µM;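 active means inhibition above the plate cutoff, the mean inhibition of test wells on that plate plus 3 SD, cut at about 28% in these data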;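 further: cells challenged with S1P at its EC80 of 0.8 µM; blue over green emission ratio from cleaved BLA substrate after 4 h stimulation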
Mdm2 ligase inh: MDM2-luciferase reporter signal enhancers, primary screen, MDM2 E3 ligase inhibitor project, cell-based, luminescence, 1536-well; cell-based MDM2 ubiquitination luciferase reporter, 2 h; 0 = plate control, 100 = twice control, blank-subtracted; AID 1230, 2008; hit rate 0.11% among 210,000; signal enhancement, % at 5 µM;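 active means signal enhancement of 30% or more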;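 further: luminescence tracks abundance of the self-degrading MDM2-luciferase fusion protein; higher signal means inhibition of MDM2 E3 ligase activity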
Target sequence (Q00987 whole entry, looked up, the tested form may be a part): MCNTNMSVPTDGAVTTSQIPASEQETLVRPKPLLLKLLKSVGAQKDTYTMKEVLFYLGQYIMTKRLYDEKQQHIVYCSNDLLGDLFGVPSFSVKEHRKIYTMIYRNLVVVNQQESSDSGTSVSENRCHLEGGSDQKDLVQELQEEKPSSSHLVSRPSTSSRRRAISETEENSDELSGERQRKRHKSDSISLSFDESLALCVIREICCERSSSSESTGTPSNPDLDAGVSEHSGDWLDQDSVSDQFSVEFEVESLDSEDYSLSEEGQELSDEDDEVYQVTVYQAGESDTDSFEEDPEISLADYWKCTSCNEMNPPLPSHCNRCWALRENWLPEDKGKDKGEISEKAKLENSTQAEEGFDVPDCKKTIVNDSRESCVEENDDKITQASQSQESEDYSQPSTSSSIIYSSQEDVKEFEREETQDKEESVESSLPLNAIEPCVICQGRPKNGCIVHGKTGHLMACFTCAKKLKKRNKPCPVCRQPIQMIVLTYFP
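Assay system: mammalian cells stably expressing self-ubiquitinating, self-degrading MDM2 E3–luciferase fusion. Quantity: 2000 cells in each well. Medium: DMEM culture medium. Compound dosing: single-point 5 µM. Timing: cell settling 4 h, compound treatment 2 h, both 37 °C. Technique: luciferase luminescence. Read-out basis: percent signal gain over controls, blank-subtracted. Benchmarks: plate controls and plate blanks.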
S1P4 antag: S1P4 receptor antagonists, primary screen, cell-based. Sphingosine 1-phosphate receptor 4 (Homo sapiens), O95977. S1P4-expressing cells, antagonist mode, reporter read-out. hit rate 0.26% among 220,000. inhibition, % at 4.98 µM; in the data active means inhibition above about 29%
S1P4 agonist: S1P4 receptor agonists, primary screen, cell-based. Sphingosine 1-phosphate receptor 4 (Homo sapiens), O95977. S1P4-expressing cell line, agonist reporter assay. activation, % at 4.98 µM. hit rate 0.35% among 220,000; in the data active means activation above about 11%
L major viab: Leishmania major promastigote growth inhibition, primary screen. Leishmania major promastigotes, resazurin fluorescence viability. inhibition, % at 10 µM. hit rate 9% among 200,000. AID 1063, 2008; in the data active means inhibition above about 50%;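 further: promastigotes grown with compound for 44 hours at 28 °C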
Hits are given with their value; – = inactive; · = no result shown. This excerpt belongs to a sample that is enriched for hits.

SMILES	S1P3 antag	Mdm2 ligase inh	S1P4 antag	S1P4 agonist	L major viab
CC(C)CCN1CCN(Cc2ccc(C#CCCO)cc2)CC1CCO (configuration not stated)	–	–	–	–	–
CC(C)[C@H](NC(=O)c1ccccc1)C(=O)OCC(=O)/C=C1/N(C)c2ccccc2C1(C)C	–	–	–	–	–
CCc1ccc2[nH]c(=O)c(CN(Cc3ccccc3OC)Cc3nnnn3Cc3ccco3)cc2c1	–	–	–	–	99.0
CCSC1=NC2(CCCCC2)Nc2sc3c(c21)CCCC3	·	–	–	–	100
CN1CC(c2ccc(Cl)c(Cl)c2)[C@@]2(COc3ccccc3C2=O)[C@@]12C(=O)Nc1ccccc12 (some centres not stated)	·	–	–	–	80.7
COc1ccccc1N1CCN(S(=O)(=O)c2cccs2)CC1	·	–	–	–	54
CC1CCN(c2ccc(C(=O)NCc3cccs3)cn2)CC1	–	–	–	–	–
O=C(N/N=C/c1ccc2c(c1)OCO2)c1sc2cc(Cl)ccc2c1Cl	–	–	–	–	–
CC(=O)N1c2c(cc(Br)cc2S(=O)(=O)NCc2cccnc2)CC1C (configuration not stated)	·	–	–	–	–
COc1ccc(-c2cn3cccnc3n2)cc1F	–	–	–	–	79.8
C=CCCCCCCCCC(=O)Nc1c[nH]c(=O)[nH]c1=O	·	–	–	–	93.4
CN1CCN(C2=C(NS(=O)(=O)c3cccs3)C(=O)c3ccccc3C2=O)CC1	–	–	–	–	·
COC(=O)c1ccc(COn2nnc3ccccc32)cc1	–	–	–	–	–
COC(=O)c1cc(S(=O)(=O)n2nc(C)c(Br)c2C)c(Cl)cc1Cl	·	–	–	–	89.3
CCCCN(Cc1ccccc1)S(=O)(=O)c1cc(Br)cc2c1N(C(C)=O)C(C)C2 (configuration not stated)	·	–	–	–	98
COc1ccc(Nc2nc(-c3c[nH]c4ccccc34)cs2)cc1	–	–	–	–	85.2
COc1ccc(-n2ncc3c(SCC(=O)N4CCN(c5ccccc5OC)CC4)ncnc32)cc1	·	–	–	–	–
Cc1ccc2cc(CN(CCCN(C)C)C(=O)NCc3ccccc3)c(=O)[nH]c2c1C	–	–	–	–	–
O=C(NC(=S)N1CCCCC1)c1cccs1	–	–	–	–	55
COc1ccc(CN(Cc2cccnc2)C(=S)NCCc2ccccc2)cc1OC	·	–	–	–	100
Cc1nc2ccc(NC(=O)c3ccc(S(=O)(=O)N(C)c4ccccc4)cc3)cc2s1	–	–	–	–	99
CC1CN(CCCCOc2ccc(F)cc2)CC(C)O1 (configuration not stated)	–	–	–	–	85
CCCCc1ncc(CN2CCC(CC3CCCCO3)(C(=O)OCC)CC2)[nH]1 (configuration not stated)	–	–	–	–	–
Clc1ccc(CN(Cc2ccccc2)C(c2cccs2)c2nnnn2C2CCCC2)cc1 (configuration not stated)	·	–	–	–	86.8
Cc1cccc(C2CC(c3ccc(Br)cc3)Nc3nc(N)nn32)c1 (configuration not stated)	·	–	–	–	73
SMILES	S1P3 antag	Mdm2 ligase inh	S1P4 antag	S1P4 agonist	L major viab
COC(=O)c1ccc(NC(=S)NC2CCCCC2)cc1	·	–	–	–	87
COc1cc(C(=O)Nc2nc3ccc(S(=O)(=O)N4CCOCC4)cc3s2)cc(OC)c1OC	–	–	–	–	61
Cc1ccc(NC(=O)NCc2ccccn2)cc1	–	–	–	–	–
CCOc1ccccc1CN1CCN(CC2=Cc3cc(OC)ccc3OC2)CC1CCO (configuration not stated)	–	–	–	–	·
O=C(c1ccc(S(=O)(=O)c2ccc(F)cc2)c([N+](=O)[O-])c1)N1CCCCCC1	–	–	–	–	98
Cc1c(Cl)cccc1NC(CC(=O)c1ccccc1)C(=O)O (configuration not stated)	–	–	–	–	67.5
N#Cc1cnc(SCC(=O)NNC(=O)COc2cccc3ccccc23)nc1N	–	–	–	–	–
CCOc1ccc(NC(=O)c2ccc(NC(=S)NC3CCCCC3)cc2)cc1	–	–	–	–	–
O=C(c1ccc([N+](=O)[O-])c(CS(=O)(=O)c2ccc(Cl)cc2)c1)N1CCCC1	–	–	–	–	–
Cn1c(=O)n(C)c2cc(NC(=O)CSc3nnc(-c4ccccc4O)n3-c3ccccc3)ccc21	–	–	–	–	60
COc1ccccc1NC(=O)N1CCC(C(=O)c2ccc(F)cc2)CC1	–	–	–	–	–
CC1CCCN(C(=S)Nc2ccc(F)cc2)C1 (configuration not stated)	–	–	–	–	–
COc1ccc(CNC(=O)c2ccc(Br)cc2)cc1	–	–	–	–	–
CC(C)S(=O)(=O)c1csc(C(=O)Nc2ccc(F)cc2)c1N	–	–	–	–	·
CCOC(=O)N1CCN(CC(O)COc2ccccc2C(C)CC)CC1 (configuration not stated)	–	–	–	–	91.3
COC(=O)c1ccc(CN2CCC(CO)(Cc3ccccc3Cl)CC2)cc1	–	–	–	–	98
OC1(c2ccc3ccccc3c2)CCN(Cc2ccccc2)C1 (configuration not stated)	·	–	–	–	94
COc1ccccc1NC(=O)CC(c1ccc(OC(C)C)cc1)c1ccccc1OC (configuration not stated)	–	–	–	–	–
CC(C1CC2CCC1C2)n1c(-c2cccs2)n[nH]c1=S (configuration not stated)	–	·	–	–	·
O=S(=O)(/N=C(/c1ccc(F)cc1)N1CCCCC1)c1ccc(Cl)cc1	–	–	–	–	–
COc1cccc(NC(=S)NN=C2CCC(C(C)(C)C)CC2)c1 (configuration not stated)	–	–	–	–	–
Cc1cc(Br)cc(C)c1OCCCCN(C)C	·	–	–	–	99.7
CC(C)C(=O)c1cc2c(cc1NC(=O)c1ccccc1)OCCO2	·	–	–	–	57
CCCn1c(=N)n(CC(O)c2ccc(C)cc2)c2ccccc21 (configuration not stated)	–	–	–	–	·
COc1cc(S(=O)(=O)N(Cc2ccco2)C2CCCC2)ccc1-n1cnnn1	–	–	–	–	71
CN(C)c1nc2ccc(OCCN3CCCCC3)cc2s1	–	–	–	–	60
COc1ccc(C(=O)NCCSC2CCCCC2)cc1	–	41	–	–	–
Clc1ccc(SCCOCCN2CCc3ccccc3C2)cc1	–	–	–	–	88.1
CCOC(=O)c1ccc(Nc2c(OCC)c(=O)c2=O)cc1	–	–	–	–	·
O=C(NCc1ccccn1)C(=O)Nc1nc(C23CC4CC(CC(C4)C2)C3)cs1	–	–	–	–	68

Screening data from PubChem BioAssay.
